From ChEMBL document CHEMBL1124288, “Synthesis and analgesic properties of N-substituted trans-4a-aryldecahydroisoquinolines” (J Med Chem, 1988)

Key:
Mus musculus = assay: Dose (sc) required for 50% reduction in frequency of writhing in mouse writhing analgesia test; format: functional
Rattus norvegicus = assay: Dose (sc) required for a 2-s increase in reaction time in rat tail heat analgesia test; format: functional
Mu-type opioid receptor = Mu-type opioid receptor (Rattus norvegicus, UniProt P33535); assay: Binding affinity to Opioid receptor mu 1 in rat brain using [3H]-NAL as radioligand; format: tissue-based
Method in brief: (§1)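 μ sites labelled with [3H]naloxone in rat brain homogenates. The assay details are given in an earlier report.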

[1] = molecular target: Kappa-type opioid receptor (Cavia porcellus, UniProt P41144); assay: Binding affinity to Opioid receptor kappa 1 in guinea pig cortex using [3H]EKC as radioligand
[2] = molecular target: Kappa-type opioid receptor (Cavia porcellus) (UniProt P41144); assay: Percent displacement of [3H]EKC from Opioid receptor kappa 1 in guinea pig cortex at 100 nM conc. of compound
[3] = molecular target: Kappa-type opioid receptor (Cavia porcellus) (UniProt P41144); assay: Percent displacement of [3H]EKC from Opioid receptor kappa 1 in guinea pig cortex at 1000 nM conc. of compound
[4] = molecular target: Mu-type opioid receptor (Rattus norvegicus) (UniProt P33535); assay: Binding affinity to Opioid receptor mu 1 in rat brain using [3H]NAL as radioligand; format: tissue-based; method in brief: as §1
[5] = molecular target: Mu-type opioid receptor (Rattus norvegicus) (UniProt P33535); assay: Percent displacement of [3H]-NAL from Opioid receptor mu 1 in rat brain at 1000 nM conc. of compound; format: tissue-based
[6] = molecular target: Mu-type opioid receptor (Rattus norvegicus) (UniProt P33535); assay: Binding affinity to mu opioid receptor in rat brain using [3H]NAL as radioligand; format: tissue-based; method in brief: as §1
[7] = molecular target: Kappa-type opioid receptor (Cavia porcellus) (UniProt P41144); assay: Percent displacement of [3H]EKC from Opioid receptor kappa 1 at 100 nM conc. of compound
[8] = molecular target: Mu-type opioid receptor (Rattus norvegicus) (UniProt P33535); assay: Percent displacement of [3H]NAL from Opioid receptor mu 1 at 1000 nM conc. of compound
[9] = molecular target: Kappa-type opioid receptor (Cavia porcellus) (UniProt P41144); assay: Percent displacement of [3H]EKC from Opioid receptor kappa 1 at 1000 nM conc. of compound
[10] = Mus musculus, sc, read-out: ED50

Sequence of Mu-type opioid receptor (Rattus norvegicus) (P33535 whole entry): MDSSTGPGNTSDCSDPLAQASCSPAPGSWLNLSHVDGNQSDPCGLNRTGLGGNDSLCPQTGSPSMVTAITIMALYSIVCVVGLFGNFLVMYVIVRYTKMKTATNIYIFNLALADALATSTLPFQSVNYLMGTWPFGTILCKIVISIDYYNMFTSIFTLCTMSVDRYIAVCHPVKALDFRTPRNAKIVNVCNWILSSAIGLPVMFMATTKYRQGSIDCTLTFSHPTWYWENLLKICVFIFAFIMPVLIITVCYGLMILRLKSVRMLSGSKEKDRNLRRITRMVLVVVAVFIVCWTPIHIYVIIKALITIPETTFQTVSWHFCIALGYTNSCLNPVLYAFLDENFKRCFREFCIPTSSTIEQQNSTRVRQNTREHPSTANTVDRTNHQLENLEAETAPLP
Sequence of Mu-type opioid receptor (P33535 whole entry): as above
Sequence of Kappa-type opioid receptor (P41144 whole entry): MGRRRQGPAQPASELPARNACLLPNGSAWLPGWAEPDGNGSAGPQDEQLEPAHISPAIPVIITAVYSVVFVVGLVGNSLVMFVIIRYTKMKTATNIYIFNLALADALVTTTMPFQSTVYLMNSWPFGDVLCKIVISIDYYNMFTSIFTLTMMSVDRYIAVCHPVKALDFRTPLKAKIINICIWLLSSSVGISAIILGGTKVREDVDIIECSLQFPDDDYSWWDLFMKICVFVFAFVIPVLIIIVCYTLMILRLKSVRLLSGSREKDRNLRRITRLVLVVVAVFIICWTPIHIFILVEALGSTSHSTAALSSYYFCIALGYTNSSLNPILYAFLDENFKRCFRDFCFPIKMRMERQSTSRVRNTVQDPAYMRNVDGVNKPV
Sequence of Kappa-type opioid receptor (Cavia porcellus) (P41144 whole entry): as above

## CCCN1CCC2(c3cccc(O)c3)CCCC[C@H]2C1 (some centres not stated)
Mus musculus; [10]
  ED50: 1.5 mg/kg
Rattus norvegicus
  ED2sec: 1.3 mg/kg

## CCCN1CCC2(c3cccc(O)c3)CCCC[C@H]2C1 (single isomer, unassigned; (-)) [listing 1 of 2 here]
Mu-type opioid receptor
  Ki: 473 nM

## Oc1cccc(C23CCCC[C@H]2CN(CC2CC2)CC3)c1 (single isomer, unassigned; (-))
Mu-type opioid receptor
  Ki: 4.2 nM
[1]
  Ki: 2.5 nM
Mus musculus
  ED50: 2.2 mg/kg
Rattus norvegicus
  ED2sec: 3 mg/kg

## CCN1CCC2(c3cccc(O)c3)CCCC[C@H]2C1 (some centres not stated)
Mu-type opioid receptor
  Ki: 29 nM
[1]
  Ki: 529 nM
Mus musculus; [10]
  ED50: 18.2 mg/kg
Rattus norvegicus
  ED2sec: >100 mg/kg

## C=CCN1CC[C@]23c4c5ccc(O)c4O[C@H]2[C@@H](O)C=C[C@H]3[C@H]1C5 [NALORPHINE]
Mu-type opioid receptor
  Ki: 6.5 nM
[1]
  Ki: 15 nM
Mus musculus; [10]
  ED50: 0.7 mg/kg
Rattus norvegicus
  ED2sec: >100 mg/kg

## CC(C)=CCN1CC[C@]2(C)c3cc(O)ccc3C[C@H]1[C@H]2C [(+)-PENTAZOCINE]
Mu-type opioid receptor
  Ki: 6.9 nM
[1]
  Ki: 75 nM
Mus musculus; [10]
  ED50: 2 mg/kg
Rattus norvegicus
  ED2sec: 2.6 mg/kg

## CN1CCC2(c3cccc(O)c3)CCCC[C@H]2C1 (single isomer, unassigned; (+))
Mu-type opioid receptor
  Ki: 0.96 nM
[1]
  Ki: 61 nM
Mus musculus
  ED50: 0.4 mg/kg
Rattus norvegicus
  ED2sec: 0.3 mg/kg

## COc1cccc(C23CCCC[C@H]2CN(C)CC3)c1 (some centres not stated)
Mus musculus; [10]
  ED50: 1.2 mg/kg
Rattus norvegicus
  ED2sec: 3.3 mg/kg

## Oc1cccc(C23CCCC[C@H]2CN(CC2CC2)CC3)c1 (single isomer, unassigned; (+)) [listing 1 of 2 here]
[2]
  Displacement: 5%
[3]
  Displacement: 32%
[4]
  Displacement: 4%
[5]
  Displacement: 35%

## Oc1cccc(C23CCCC[C@H]2CN(CCc2ccccc2)CC3)c1 (single isomer, unassigned; (-))
Mu-type opioid receptor
  Ki: 0.23 nM
[1]
  Ki: 89 nM

## CN1CCC2(c3ccccc3)CCCC[C@H]2C1 (some centres not stated)
Mus musculus; [10]
  ED50: 3.5 mg/kg
Rattus norvegicus
  ED2sec: 8.8 mg/kg

## CCN1CCC2(c3cccc(O)c3)CCCC[C@H]2C1 (single isomer, unassigned; (+))
[2]
  Displacement: 0%
[6]
  Displacement: 34%
[3]
  Displacement: 15%
[5]
  Displacement: 70%

## CCCN1CCC2(c3cccc(O)c3)CCCC[C@H]2C1 (single isomer, unassigned; (-)) [listing 2 of 2 here]
[2]
  Displacement: 12%
[3]
  Displacement: 46%

## Oc1cccc(C23CCCC[C@H]2CN(CC2CCC2)CC3)c1 (some centres not stated)
Mus musculus; [10]
  ED50: 0.6 mg/kg

## C=CCN1CCC2(c3cccc(O)c3)CCCC[C@H]2C1 (some centres not stated)
Mus musculus; [10]
  ED50: 1 mg/kg
Rattus norvegicus
  ED2sec: 1.4 mg/kg

## Oc1cccc(C23CCCC[C@H]2CN(CC2CC2)CC3)c1 (stereo in doubt; 29)
Mus musculus
  ED50: 3.3 mg/kg
Rattus norvegicus
  ED2sec: 5.6 mg/kg

## C[C@H]1[C@H]2Cc3ccc(O)cc3[C@]1(C)CCN2CC1CC1 [CYCLAZOCINE]
Mu-type opioid receptor
  Ki: 1.2 nM
[1]
  Ki: 1.3 nM
Mus musculus; [10]
  ED50: 0.07 mg/kg

## CN1CCC2(c3cccc(O)c3)CCCC[C@H]2C1 (stereo in doubt; 13)
Mus musculus
  ED50: 0.5 mg/kg
Rattus norvegicus
  ED2sec: 0.4 mg/kg

## CC(C)=CCN1CCC2(c3cccc(O)c3)CCCC[C@H]2C1 (some centres not stated)
Mus musculus; [10]
  ED50: 1 mg/kg
Rattus norvegicus
  ED2sec: 1.5 mg/kg

## CCCN1CCC2(c3cccc(O)c3)CCCC[C@H]2C1 (single isomer, unassigned; (+))
[2]
  Displacement: 4%
[4]
  Displacement: 43%
[5]
  Displacement: 83%

## Oc1cccc(C23CCCC[C@H]2CN(CCc2ccccc2)CC3)c1 (single isomer, unassigned; (+))
[2]
  Displacement: 8%
[3]
  Displacement: 53%
[4]
  Displacement: 19%
[5]
  Displacement: 74%

## CN1CCC2(c3cccc(O)c3)CCCC[C@H]2C1 (single isomer, unassigned; (-))
Mu-type opioid receptor
  Ki: 8.9 nM
[1]
  Ki: 433 nM
Mus musculus
  ED50: 2.1 mg/kg
Rattus norvegicus
  ED2sec: 1.6 mg/kg

## Oc1cccc(C23CCCC[C@H]2CN(CC2CC2)CC3)c1 (single isomer, unassigned; (+)) [listing 2 of 2 here]
Mus musculus
  ED50: >50 mg/kg
Rattus norvegicus
  ED2sec: >50 mg/kg

## CN1CC[C@]23c4c5ccc(O)c4O[C@H]2[C@@H](O)C=C[C@H]3[C@H]1C5 [MORPHINE]
Mus musculus; [10]
  ED50: 0.9 mg/kg
Rattus norvegicus
  ED2sec: 0.7 mg/kg

## C=CCN1CCC2(c3cccc(O)c3)CCCC[C@H]2C1 (single isomer, unassigned; (+))
[7]
  Displacement: 2%
[4]
  Displacement: 15%
[8]
  Displacement: 42%
[9]
  Displacement: 16%

## Oc1cccc(C23CCCC[C@H]2CN(CCc2ccccc2)CC3)c1 (some centres not stated)
Mus musculus; [10]
  ED50: 0.3 mg/kg
Rattus norvegicus
  ED2sec: 0.08 mg/kg
